Experimental data from PMC3638295 (International Journal of Medical Sciences, 2013).
No end group written: not given here.

What was measured:
LLC-MK2 cells = assay: Cytotoxicity, MTS cell viability assay; type: cell-based, Rhesus Monkey; details: 1 to 500 µM peptide, 24, 48 and 72 hours, triplicate
DENV-2 = assay: Plaque formation assay; type: cell-based, DENV-2 (strain New Guinea C); details: dose-response curve
Summary of the method: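 LLC-MK2 monkey kidney cells (passage <50; DMEM + 10% FBS, 37°C, 5% CO2) were seeded at 3×10^5 cells/well and exposed to a mixture of about 200 PFU DENV-2 New Guinea C (grown in C6/36 cells) and peptide. Plaques per well were counted and normalized to untreated controls as percent inhibition. Run in triplicate.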

Sequence	Toxicity compared to untreated control (LLC-MK2 cells)	maximum inhibition activity against DENV-2 (DENV-2; at 500 µM, mean ± SD, triplicate)	IC50 (DENV-2; read-out: IC50 against DENV-2, LLC-MK2 cells) [µM]
IGVRPGKLDL [DET3]	highest toxic effect compared to other peptides		
AGVKDGKLDF [DET4]		84.6% ± 5.6	35
